Assays:
[1] = tested on: Nicotiana tabacum; test: Inhibition of 50% growth of tobacco callus derived from Nicotiana tabacum var on medium with 0.05 uM kinetin but without anti-cytokinin; NR=not reached to the maximum growth within the concentration range tested; assay type: functional, organism-based
How it was run: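 Basal medium with 0.05 μM kinetin plus the test compound at a series of concentrations, pH 5.6 (1 N NaOH), autoclaved at 1.0 kg/cm² for 15 min. Three tobacco callus pieces of ca. 10 mg fresh weight were used per culture. I50 is the concentration giving 50% of the callus growth seen on kinetin medium without anticytokinin.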

[2] = tested on: Nicotiana tabacum; test: Concentration at which 50% of maximum response of callus yield derived from Nicotiana tabacum var is obtained; assay type: functional
How it was run: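 Three Nicotiana tabacum callus pieces of ca. 10 mg fresh weight were placed per culture. E50 is the concentration giving 50% of maximal callus yield.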

Compound | Log 1/I50 [1] | Log 1/E50 [2]
Cc1nc(NCCO)c2cc[nH]c2n1 | Not reached | 
CC(C)=CCNc1[nH]c(C)nc2nccc1-2 |  | 0.08
Cc1nc(Nc2cccc(Cl)c2)c2cc[nH]c2n1 |  | -0.66
Cc1nc(NCc2ccccc2)c2cc[nH]c2n1 [ROLODINE] |  | -0.72
Cc1cccc(Nc2[nH]c(C)nc3nccc2-3)c1 |  | -1.12
Cc1nc(Nc2cccc(Br)c2)c2cc[nH]c2n1 |  | -0.8
CCOCCNc1[nH]c(C)nc2nccc1-2 |  | -1.37
Cc1nc(NCCc2ccccc2)c2cc[nH]c2n1 |  | -1.37
CCCCCNc1[nH]c(C)nc2nccc1-2 |  | -0.72
Cc1nc(Nc2cccc(I)c2)c2cc[nH]c2n1 |  | -0.73
CCCCC(CC)CNc1[nH]c(C)nc2nccc1-2 (stereo unspecified) |  | -0.84
